The source of these data is ChEMBL document CHEMBL1926580, “Identification and development of 2,5-disubstituted oxadiazole as potential candidate for treatment of XDR and MDR tuberculosis” (2012).

In one assay the test system is BHK-21. The assay is described as follows: Cytotoxicity against hamster BHK21 cells after 5 days. It is filed as functional. As to conditions: Mesocricetus auratus, BHK-21, 120 h. The procedure, abridged: (§1)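 HepG2 and BHK21 cells were seeded, incubated 24 h at 37 °C, then exposed to twofold serial dilutions of compound. The value is CC50 (50% cytotoxic concentration), from at least two independent assays.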

The subject of the next assay is HepG2. The assay is described as follows: Cytotoxicity against human HepG2 cells after 5 days. It is filed as functional. As to conditions: HepG2, 120 h. In a few lines:
as §1

The subject of assay [1] is Mycobacterium tuberculosis. Put plainly: Antitubercular activity against Mycobacterium tuberculosis H37Rv ATCC 27294 assessed as intracellular ATP level after 5 days by luminescence assay. It is filed as functional. The procedure, abridged:
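Growth inhibition of M. tuberculosis H37Rv reported as MIC50. Compounds were dissolved in 90% DMSO (stock), twofold serially diluted in duplicate to 10 concentrations, and spotted into 384-well plates. Assays were run at least twice.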

Assay [2] concerns Mycobacterium tuberculosis. Put plainly: Antimycobacterial activity against Mycobacterium tuberculosis TN1037 assessed as intracellular ATP level after 5 days by luminescence assay. As to conditions: TN1037, 120 h. It is filed as functional.
The subject of assay [3] is Mycobacterium tuberculosis. Put plainly: Antimycobacterial activity against Mycobacterium tuberculosis TN1082 assessed as intracellular ATP level after 5 days by luminescence assay. It is filed as functional. The following applies: TN1082, 120 h.
The subject of assay [4] is Mycobacterium tuberculosis. Put plainly: Antimycobacterial activity against Mycobacterium tuberculosis AH9584 assessed as intracellular ATP level after 5 days by luminescence assay. It is filed as functional. As to conditions: AH9584, 120 h.
Assay [5] has as its system Mycobacterium tuberculosis. Put plainly: Antimycobacterial activity against Mycobacterium tuberculosis TN3183 assessed as intracellular ATP level after 5 days by luminescence assay. It is filed as functional. As to conditions: TN3183, 120 h.
For assay [6], the system named is Mycobacterium tuberculosis. The assay is described as follows: Antimycobacterial activity against clinical isolate of Mycobacterium tuberculosis TN675 assessed as intracellular ATP level after 5 days by luminescence assay. It is filed as functional. The following applies: TN675, 120 h.
The subject of assay [7] is Mycobacterium tuberculosis. Put plainly: Antimycobacterial activity against Mycobacterium tuberculosis TN1051 assessed as intracellular ATP level after 5 days by luminescence assay. It is filed as functional. As to conditions: TN1051, 120 h.
The subject of assay [8] is Mycobacterium tuberculosis. The assay is described as follows: Antimycobacterial activity against Mycobacterium tuberculosis TN4259 assessed as intracellular ATP level after 5 days by luminescence assay. It is filed as functional. The following applies: TN4259, 120 h.
Assay [9] concerns Mycobacterium tuberculosis. Put plainly: Antimycobacterial activity against Mycobacterium tuberculosis W4 assessed as intracellular ATP level after 5 days by luminescence assay. It is filed as functional. The following applies: W4, 120 h.
Assay [10] has as its system Mycobacterium tuberculosis. Put plainly: Antimycobacterial activity against Mycobacterium tuberculosis TN3979 assessed as intracellular ATP level after 5 days by luminescence assay. It is filed as functional. The following applies: TN3979, 120 h.
Assay [11] relates to Mycobacterium tuberculosis. The assay is described as follows: Antimycobacterial activity against clinical isolate Mycobacterium tuberculosis TN994 assessed as intracellular ATP level after 5 days by luminescence assay. It is filed as functional. As to conditions: TN994, 120 h.
Assay [12] deals with Mycobacterium tuberculosis. Put plainly: Antimycobacterial activity against Mycobacterium tuberculosis TN2351 assessed as intracellular ATP level after 5 days by luminescence assay. It is filed as functional. The following applies: TN2351, 120 h.
For assay [13], the system named is Mycobacterium tuberculosis. Put plainly: Antimycobacterial activity against Mycobacterium tuberculosis E8133 assessed as intracellular ATP level after 5 days by luminescence assay. As to conditions: E8133, 120 h.
In assay [14] the test system is Mycobacterium tuberculosis. Put plainly: Antimycobacterial activity against Mycobacterium tuberculosis TN913 assessed as intracellular ATP level after 5 days by luminescence assay. It is filed as functional. As to conditions: TN913, 120 h.
Assay [15] relates to Mycobacterium tuberculosis. Put plainly: Antimycobacterial activity against Mycobacterium tuberculosis TN1008 assessed as intracellular ATP level after 5 days by luminescence assay. It is filed as functional. The following applies: TN1008, 120 h.
Assay [16] has as its system Mycobacterium tuberculosis. The assay is described as follows: Antimycobacterial activity against Mycobacterium tuberculosis TN1040 assessed as intracellular ATP level after 5 days by luminescence assay. It is filed as functional. As to conditions: TN1040, 120 h.
Assay [17] concerns Mycobacterium tuberculosis. The assay is described as follows: Antimycobacterial activity against Mycobacterium tuberculosis BE11677 assessed as intracellular ATP level after 5 days by luminescence assay. It is filed as functional. As to conditions: BE11677, 120 h.
The test system of assay [18] is Mycobacterium tuberculosis. The assay is described as follows: Antimycobacterial activity against Mycobacterium tuberculosis TN2524 assessed as intracellular ATP level after 5 days by luminescence assay. It is filed as functional. As to conditions: TN2524, 120 h.
Where [19] appears, read: Mycobacterium tuberculosis, H37Rv ATCC 27294, 120 h.

Molecules are shown by their SMILES. Values after ≈ are worked out from the molar mass of the structure shown. Bounds are passed on as bounds.

What is called CC50 is the concentration that lowers cell viability or growth by half. A low value points to harm at low concentration. One may read the MIC50 as the lowest concentration that inhibits either 50% of growth or 50% of the strains tested, depending on the study. On to `ClCCCSc1nnc(COc2ccc(Cl)cc2Cl)o1`, for which the CC50 with BHK-21 and in the assay on HepG2 was > 50 µM in each case. In [1], the MBC90 was 2.5 µM (≈ 0.884 µg/mL). In addition, in assay [1] (setting [19]), the MIC50 amounted to 0.65 µM (≈ 0.23 µg/mL).
Take `CCCSc1nnc(COc2ccc(Cl)cc2Cl)o1`: the values for the CC50 in the assay on BHK-21 and in the assay with HepG2 were 13.8 µM and 19.3 µM, respectively. Further, the MBC90 in assay [1] worked out at 2.5 µM (≈ 0.798 µg/mL). Besides, the MIC50 in [1] (setting [19]) is 0.63 µM (≈ 0.201 µg/mL).
On to `O=C(CCl)Sc1nnc(COc2ccc(Cl)cc2Cl)o1`, for which the MIC50 in assay [1] (setting [19]) was > 20 µM.
Turning to `ClCCCSc1nnc(Cc2ccc(Cl)cc2Cl)o1`, the CC50 in the assay on BHK-21 and in the assay on HepG2 was > 50 µM in each case. The MBC90 in assay [1] is 5 µM (≈ 1.69 µg/mL). Further, the MIC50 in [1] (setting [19]) stood at 1.42 µM (≈ 0.479 µg/mL).
Turning to `CCCSc1nnc(Cc2ccc(Cl)cc2Cl)o1`, the CC50 with BHK-21 and in the assay on HepG2 was > 50 µM throughout. In [1], the MBC90 stood at 5 µM (≈ 1.52 µg/mL). Further, in [1] (setting [19]), the MIC50 came to 1.19 µM (≈ 0.361 µg/mL).
As to `O=C(CCl)Sc1nnc(Cc2ccc(Cl)cc2Cl)o1`, the MIC50 in assay [1] (setting [19]) amounted to 9.67 µM (≈ 3.26 µg/mL).
In the case of `O=[N+]([O-])c1cccc(OCc2nnc(SCCCCl)o2)c1`, the CC50 with BHK-21 and in the assay with HepG2 was > 50 µM each time. In assay [1] (setting [19]), the MIC50 was determined as 11.7 µM (≈ 3.86 µg/mL).
Consider `CCCSc1nnc(COc2cccc([N+](=O)[O-])c2)o1`, for which the CC50 in the assay with BHK-21 and in the assay on HepG2 was > 50 µM throughout. The MIC50 in assay [1] (setting [19]) was found to be 8.52 µM (≈ 2.52 µg/mL).
Turning to `O=C(CCl)Sc1nnc(COc2cccc([N+](=O)[O-])c2)o1`, in assay [1] (setting [19]), the MIC50 is > 20 µM.
With `O=[N+]([O-])c1cccc(Cc2nnc(SCCCCl)o2)c1`, the CC50 in the assay on BHK-21 and in the assay with HepG2 was > 50 µM in each case. Besides, the MIC50 in assay [1] (setting [19]) was found to be 7.48 µM (≈ 2.35 µg/mL).
Regarding `CCCSc1nnc(Cc2cccc([N+](=O)[O-])c2)o1`, the CC50 with BHK-21 and in the assay on HepG2 was > 50 µM in each case. For the same molecule, the MIC50 in assay [1] (setting [19]) came to 6.81 µM (≈ 1.9 µg/mL).
As to `O=C(CCl)Sc1nnc(Cc2cccc([N+](=O)[O-])c2)o1`, the MIC50 in [1] (setting [19]) is > 20 µM.
Usually MIC stands for the lowest concentration found to suppress growth. As for `NNC(=O)c1ccncc1` [ISONIAZID], the MIC amounted to 0.03 µg/mL (≈ 0.219 µM) in assay [2]; 0.03 µg/mL (≈ 0.219 µM) in assay [3]; 0.19 µg/mL (≈ 1.39 µM) in assay [4]; 0.03 µg/mL (≈ 0.219 µM) in assay [5]; 0.03 µg/mL (≈ 0.219 µM) in assay [6]; 0.03 µg/mL (≈ 0.219 µM) in [7]. For the same molecule, the MIC amounted to 0.03 µg/mL (≈ 0.219 µM) in assay [8]; 0.03 µg/mL (≈ 0.219 µM) in assay [9]; 0.06 µg/mL (≈ 0.438 µM) in [10]; 0.03 µg/mL (≈ 0.219 µM) in assay [11]; 0.06 µg/mL (≈ 0.438 µM) in assay [12]; 0.08 µg/mL (≈ 0.583 µM) in assay [13]. In addition, the MIC in assay [14] turned out to be 0.03 µg/mL (≈ 0.219 µM); in assay [15] it was 0.06 µg/mL (≈ 0.438 µM); in assay [16], 0.03 µg/mL (≈ 0.219 µM); in [1] (setting [19]), 0.03 µg/mL (≈ 0.219 µM); in assay [17] it was 0.2 µg/mL (≈ 1.46 µM); in assay [18], 0.06 µg/mL (≈ 0.438 µM). For the same molecule, the MIC50 in assay [1] (setting [19]) was 0.03 µM (≈ 0.00411 µg/mL).
